{"data": "Results from different studies", "target": "Mitogen-activated protein kinase kinase kinase 12 (MAP3K12, Homo sapiens, UniProt Q12852)", "One construct used (Q12852 1-859)": "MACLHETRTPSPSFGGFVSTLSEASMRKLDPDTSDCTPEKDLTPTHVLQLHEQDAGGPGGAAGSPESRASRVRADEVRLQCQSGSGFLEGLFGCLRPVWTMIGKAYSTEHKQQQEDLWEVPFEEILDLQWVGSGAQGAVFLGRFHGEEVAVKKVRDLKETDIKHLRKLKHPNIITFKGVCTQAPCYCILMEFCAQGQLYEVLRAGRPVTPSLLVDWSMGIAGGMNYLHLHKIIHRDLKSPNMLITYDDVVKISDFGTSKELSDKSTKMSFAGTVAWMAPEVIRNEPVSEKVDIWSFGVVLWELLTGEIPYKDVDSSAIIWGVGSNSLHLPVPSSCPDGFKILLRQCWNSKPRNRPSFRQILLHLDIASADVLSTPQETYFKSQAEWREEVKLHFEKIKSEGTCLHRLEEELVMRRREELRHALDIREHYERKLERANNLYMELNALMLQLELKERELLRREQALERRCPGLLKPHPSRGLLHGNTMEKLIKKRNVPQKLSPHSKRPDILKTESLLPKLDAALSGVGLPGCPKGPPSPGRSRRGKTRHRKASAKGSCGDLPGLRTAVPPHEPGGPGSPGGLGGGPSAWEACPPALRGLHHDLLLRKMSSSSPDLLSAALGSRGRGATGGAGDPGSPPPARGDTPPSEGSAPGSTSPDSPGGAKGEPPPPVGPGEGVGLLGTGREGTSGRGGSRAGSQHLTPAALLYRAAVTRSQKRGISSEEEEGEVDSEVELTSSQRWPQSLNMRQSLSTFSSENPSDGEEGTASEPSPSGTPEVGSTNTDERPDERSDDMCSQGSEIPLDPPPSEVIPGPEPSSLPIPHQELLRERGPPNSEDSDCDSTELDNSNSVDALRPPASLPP", "note": "Lines come from different studies, so protocols differ."}
{"SMILES": "O=C(Nc1cnn(-c2csc(C(=O)NC3COC3)c2)c1)Nc1c(F)cccc1Cl", "assay": "enzyme activity, inhibitor", "conditions": "5 µM", "measurement": "remaining activity", "result": "82.2%"}
{"SMILES": "CC/C(=N\\NC(=O)NCc1cccc(O)c1)c1ccc(O)c(C)c1O", "assay": "enzyme activity, inhibitor", "conditions": "0.1 µM", "measurement": "inhibition", "result": "0.4%"}
{"SMILES": "COc1ccnn2ncc(-c3ccnc(N(C)C)n3)c12", "assay": "binding", "conditions": "1 µM", "measurement": "remaining binding", "result": "97%"}
{"SMILES": "O=C(Nc1cccnn1)N1CCC(=Cc2cccc(Oc3ccc(C(F)(F)F)cn3)c2)CC1", "assay": "cell-free assay, competition with immobilised ligand", "conditions": "1 µM", "measurement": "remaining binding", "result": "100%"}
{"SMILES": "Cc1ccc(C(=O)Nc2ccc(CN3CCN(C)CC3)c(C(F)(F)F)c2)cc1C#Cc1cnc2cccnn12", "assay": "enzyme activity, inhibitor", "conditions": "23.5 nM", "measurement": "remaining activity", "result": "76%"}
{"SMILES": "CC(C)(O)[C@H]1CC[C@H](Nc2ccc3ncc(-c4cccc(C(F)(F)F)c4)n3n2)CC1", "assay": "enzyme activity, inhibitor", "conditions": "1 µM", "measurement": "remaining activity", "result": "73%"}
{"SMILES": "COc1ccc2cc(OCC3(C(=O)O)CN(C(=O)c4ccc(F)cc4)C3)ccc2c1", "assay": "cell-free assay, competition with immobilised ligand", "conditions": "1 µM", "measurement": "remaining binding", "result": "97%"}
{"SMILES": "O=C(Nc1cnn(-c2csc(C(=O)NC3COC3)c2)c1)Nc1ccccc1Cl", "assay": "enzyme activity, inhibitor", "conditions": "5 µM", "measurement": "remaining activity", "result": "96.5%"}
{"SMILES": "N[C@@H]1CCN(c2nccc(-c3cnn4ncccc34)n2)C1", "assay": "binding", "conditions": "1 µM", "measurement": "remaining binding", "result": "100%"}
{"SMILES": "Nc1ncnc2occ(-c3ccc(NC(=O)Nc4cc(C(F)(F)F)ccc4F)cc3)c12", "assay": "cell-free assay, inhibitor", "conditions": "20 µM", "measurement": "remaining signal", "result": "17%"}
